Compound activity as filed in PubChem.
M5 PAM = human M5 muscarinic receptor positive allosteric modulators, primary screen, CHO-K1 cells, Fluo-8 calcium fluorescence. Muscarinic acetylcholine receptor M5 (Homo sapiens), P08912. CHO-K1 hM5, ACh EC20 PAM; 0% = ACh EC20, 100% = ACh EC100. activation, % at 3 µM. hit rate 0.3% among 360,000. AID 624038, 2012;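 active = activation above the run cutoff, the mean activation of all test compounds plus 3 SD, cut at about 18% in these data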
Target sequence (P08912 whole entry, looked up): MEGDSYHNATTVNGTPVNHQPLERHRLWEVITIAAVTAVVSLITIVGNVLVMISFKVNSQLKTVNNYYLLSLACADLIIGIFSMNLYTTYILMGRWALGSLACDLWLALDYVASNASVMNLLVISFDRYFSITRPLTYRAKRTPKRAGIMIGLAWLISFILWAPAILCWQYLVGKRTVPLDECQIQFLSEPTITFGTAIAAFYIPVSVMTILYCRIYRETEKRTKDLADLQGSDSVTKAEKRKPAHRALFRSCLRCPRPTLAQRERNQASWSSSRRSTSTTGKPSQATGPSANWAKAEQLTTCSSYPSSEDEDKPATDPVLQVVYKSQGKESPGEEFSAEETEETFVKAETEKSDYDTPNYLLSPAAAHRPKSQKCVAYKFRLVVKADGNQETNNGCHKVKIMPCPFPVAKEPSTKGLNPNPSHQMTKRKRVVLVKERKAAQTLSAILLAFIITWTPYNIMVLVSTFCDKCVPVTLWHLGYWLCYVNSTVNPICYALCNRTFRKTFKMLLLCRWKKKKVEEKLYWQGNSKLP
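Measured by: Fluo-8 calcium fluorescence; material: human M5 receptor in CHO-K1 cells; schedule: Post-acetylcholine fluorescence recording 140 s; benchmarks: low control EC20 acetylcholine (0%), high control EC100 acetylcholine (100%); read-out: Max/basal fluorescence ratio as % of EC20–EC100 ACh window; compound: single dose, 3 µM nominal final test concentration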
CHRM4 PAM = human M4 muscarinic receptor positive allosteric modulators, primary screen, CHO-K1 cells, Fluo-8 calcium fluorescence; Muscarinic acetylcholine receptor M4 (Homo sapiens), P08173; CHO-K1 hM4/Gqi5, ACh EC20; 0% = ACh EC20, 100% = maximal ACh; activation, % at 3 µM; hit rate 0.4% among 360,000; AID 624126, 2012;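 active = activation above its plate's cutoff, the mean activation of sample wells plus 3 SD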
CHRM4 antagonist = human M4 muscarinic receptor antagonists, primary screen, CHO cells, Fluo-8 calcium fluorescence; Muscarinic acetylcholine receptor M4 (Homo sapiens), P08173; CHO-hM4 cells, ACh EC80; inhibition, % at 3 µM; hit rate 0.73% among 360,000; AID 624125, 2012;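 active = inhibition above its plate's cutoff, the mean inhibition of sample wells plus 3 SD, cut at about 27% in these data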;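 also: 0% = acetylcholine EC80 with DMSO and 100% = DMSO without agonist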
CHRM5 agonist = human M5 muscarinic receptor agonists, primary screen, CHO-K1 cells, Fluo-8 calcium fluorescence; activation, % at 3 µM; CHO-K1 hM5 cells; 0% DMSO wells, 100% maximal acetylcholine response; hit rate 0.19% among 360,000;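 active = activation above the run's mean over test compounds plus 3 SD, cut at about 23% in these data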;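 also: signal is peak over basal fluorescence ratio across the kinetic read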
CHRM4 agonist = human M4 muscarinic receptor agonists, primary screen, CHO-K1 cells, Fluo-8 calcium fluorescence; hit rate 0.14% among 360,000; CHO-K1 hM4/Gqi5; vehicle 0%, full acetylcholine response 100%; AID 624127, 2012; activation, % at 3 µM;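 active = activation above the run mean over all test wells plus 3 SD, cut at about 32% in these data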;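 also: peak over basal fluorescence ratio per well then scaled between controls; 0% = DMSO wells and 100% = acetylcholine at EC100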
CHRM5 antagonist = human M5 muscarinic receptor antagonists, primary screen, CHO cells, Fluo-8 calcium fluorescence. CHO-hM5 cells, ACh EC80. hit rate 0.59% among 360,000. Muscarinic acetylcholine receptor M5 (Homo sapiens), P08912. inhibition, % at 3 µM. AID 624040, 2012;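 active = inhibition above a per-plate cutoff, the mean of that plate's test compounds plus 3 SD, cut at about 27% in these data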;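 also: 0% = acetylcholine EC80 with DMSO and 100% = DMSO without agonist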
Starred values were filed as active, the others as inactive; + = active, no number. Rows were chosen to be rich in hits. Some 1.9% of all compounds tested hit in one or more screens of this group.

SMILES	M5 PAM	CHRM4 PAM	CHRM4 antagonist	CHRM5 agonist	CHRM4 agonist	CHRM5 antagonist
O=C(Nc1ccc2c(c1)OCCO2)C(c1ccnc2ccccc12)N1CCN(c2ccc(C(F)(F)F)cn2)CC1 (stereo not given)	15	-2	0	14	3	8
O=C(c1ccc(F)cc1)N1CCN2C(=O)c3ccccc3C12c1ccc(Cl)cc1 (stereo not given)	-18	-14	7	-11	-1	47*
O=C1NC2(CCCCCC2)C(=O)N1Cc1c(F)cccc1Cl	-3	-14	31*	-5	2	7
Cc1ccc(-n2c(CSc3nc(C)cc(C)n3)nnc2SCC(=O)Nc2nccs2)cc1	9	25	38*	4	3	-6
Cc1csc(NC(=O)CSc2nnc(-c3ccoc3C)o2)n1	0	9	-17	-1	3	-2
COc1ccc(-n2c(-c3ccc(Br)cc3)c[n+]3c2CCc2ccccc2-3)cc1	-11	-12	18	-10	1	17
C=C(C)Cn1c2ccc(NC(=O)NCc3ccc(F)cc3)cc2c(=O)n1C	5	-3	-2	0	1	0
COC(=O)[C@]12CCCCC=C1N(Cc1ccccc1)C(=O)[C@H](CC(=O)N1CCC(c3ccccc3)CC1)C2	-12	0	-2	1	13	3
CCCS(=O)(=O)NC(=O)C1(C)CCCN(C(=O)c2ccc3c(c2)OCO3)C1 (stereo not given)	-3	0	-2	1	0	-2
COCCNC(=O)c1cccc(OC2CCN(Cc3ccc(C(C)C)cc3)CC2)c1	-33	-17	20	-20	3	12
CCOC(=O)c1ccc(C(=O)OCC)nc1	21*	1	-2	-1	1	-9
CC(C)CC(N)c1csc(NC(=O)c2cc(C(C)(C)C)nn2Cc2ccccc2)n1 (stereo not given)	6	-1	8	7	14	8
O=C(NC(=S)N1CCCCC1c1cccnc1)c1ccc(Br)cc1 (stereo not given)	8	15*	-6	0	0	4
COc1ccc(N2CCN(S(=O)(=O)c3ccc(OC)cc3)CC2)cc1	-4	-7	-3	2	3	6
C[C@H](CO)N1C[C@H](C)[C@H](CN(C)Cc2ccncc2)Oc2ncc(Br)cc2C1=O	1	-1	-5	1	0	3
N#CCC(=O)N1CCN(C(c2ccccc2)c2ccccc2)CC1	-7	-8	5	-16	-1	12
O=C(NCCc1ccccc1)c1cc(S(=O)(=O)N2CCCCC2)c[nH]1	-2	9	-22	6	6	-8
CCCN(C)C[C@@H]1Oc2ncc(Br)cc2C(=O)N([C@@H](C)CO)C[C@H]1C	5	-1	11	1	0	-13
Cc1ccc(C)n1-c1ccc(C(=O)NN)cc1	21*	1	-14	0	2	8
O=C1C=CC(=O)N1c1ccccc1N1C(=O)C=CC1=O	-2	4	-1	5	3	0
O=C(NC1CCCCC1)c1nc(-c2c(F)cccc2F)oc1-c1ccccc1	5	-2	3	1	2	-7
O=C(c1ccccc1)c1ccc(C(=O)N2CCCC(C(F)(F)F)C2)cc1 (stereo not given)	-7	2	-1	1	4	6
O=C(c1[nH]c(C(F)(F)F)nc1-c1ccccc1)N1CCc2c([nH]c3ccccc23)C1	-9	-3	8	1	6	12
O=c1[nH]c(=S)[nH]c2c1[C@H](CCc1cccc(Cl)c1)O[C@H](C1CC1)C2	1	-3	-10	3	2	-4
COC(=O)CSc1nc(-c2cccs2)ccc1C#N	-8	-30	74*	-4	4	3
SMILES	M5 PAM	CHRM4 PAM	CHRM4 antagonist	CHRM5 agonist	CHRM4 agonist	CHRM5 antagonist
CCN1/C(=C/C=C/c2oc3ccc(-c4ccccc4)cc3[n+]2CC)Oc2ccc(-c3ccccc3)cc21	-34	-3	99*	+	+	102*
COc1ccc(CCNCc2ccc(-c3ccccc3)cc2)cc1OC	6	-11	7	9	34*	-7
Cc1cccc(C)c1C(O)c1ncc(-c2cccc(C(F)(F)F)c2)[nH]1 (stereo not given)	-8	0	2	1	5	9
COc1cc2c(cc1OC)C(c1cccc(Br)c1)NC(=O)C2 (stereo not given)	24*	-9	5	11	1	-12
CCN(CC)c1ccc(C=Nc2cc(C)ccc2C)c(O)c1	3	25*	-1	-2	1	0
CCOC(=O)c1cn(CC#N)c2cc(F)c(F)cc2c1=O	8	24*	-9	-3	2	-4
CC(=O)c1c(N2CCN(c3ccccc3)CC2)nc(=S)n(-c2ccccc2)c1C	4	-9	1	-7	1	-4
COc1cccc(-c2cc3nc(NCCN4CCCC4)n(C)c(=O)c3s2)c1	9	11	-4	-1	0	-3
OC(c1cccc(CN2CCCCC2)c1)c1ncc(-c2cccc3ccccc23)[nH]1 (stereo not given)	-8	-8	-2	-4	2	12
C=CCN1C(=O)C(Cc2ccc(SC(F)F)cc2)SC1=Nc1ccc(C(=O)O)cc1 (stereo not given)	-10	7	-10	-7	8	27*
Cc1ccccc1C(=O)N1CCN(S(=O)(=O)c2cccs2)CC1	2	0	27*	-1	0	-8
O=C(O)Cn1c(=O)cnc2ccccc21	0	6	27*	-3	2	11
Cc1sc2nc(C3CC3)nc(N3CCN(C(=O)c4ccc(F)cc4)CC3)c2c1C	1	18*	-10	-5	3	14
CCNC(=O)N(C)c1c(CC)nc2ccc(C(=O)Nc3cccc(OCC(=O)N(C)C)c3)cn12	-9	-1	-3	2	0	19
CCN(CC)c1ccc(Nc2nc(N3CCOCC3)c3ccccc3n2)cc1	-15	-21	20	-5	7	30*
O=C(COC(=O)CCS(=O)(=O)c1ccccc1)Nc1ccc(N2CCCCC2)cc1	5	23*	-10	1	4	-10
